Assay outcomes: PubChem, several laboratories
PAFAH1B3 FP inh – blocks human PAF acetylhydrolase 1B catalytic subunit 3 | Q15102 | recombinant PAFAH1B3, FP-rhodamine probe, fluorescence polarization | inhibition, % at 3.39 µM | hit rate 0.28% among 340,000;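 active = inhibition above the screen-wide average of all tested compounds plus 3 SD, cut at about 25% in these data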
Target sequence (Q15102 whole entry, looked up): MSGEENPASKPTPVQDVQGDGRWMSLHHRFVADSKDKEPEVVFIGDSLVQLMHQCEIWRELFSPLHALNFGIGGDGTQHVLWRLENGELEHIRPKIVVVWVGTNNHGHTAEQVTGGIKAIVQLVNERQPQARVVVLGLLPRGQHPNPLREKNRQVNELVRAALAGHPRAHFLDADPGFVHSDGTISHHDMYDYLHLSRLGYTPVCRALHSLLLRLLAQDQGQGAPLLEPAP
pPAFAH FP inh – inhibitors of human plasma PAF acetylhydrolase (pPAFAH) | inhibition, % at 3.39 µM | AID 463082 | hit rate 1.5% among 330,000 | recombinant pPAFAH, FP-rhodamine probe fluorescence polarization;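 active = inhibition above the mean inhibition across the screen plus 3 SD, cut at about 25% in these data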;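 also: inhibitors block binding of the rhodamine activity-based probe so polarization drops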
Target sequence (Q13093 whole entry, looked up): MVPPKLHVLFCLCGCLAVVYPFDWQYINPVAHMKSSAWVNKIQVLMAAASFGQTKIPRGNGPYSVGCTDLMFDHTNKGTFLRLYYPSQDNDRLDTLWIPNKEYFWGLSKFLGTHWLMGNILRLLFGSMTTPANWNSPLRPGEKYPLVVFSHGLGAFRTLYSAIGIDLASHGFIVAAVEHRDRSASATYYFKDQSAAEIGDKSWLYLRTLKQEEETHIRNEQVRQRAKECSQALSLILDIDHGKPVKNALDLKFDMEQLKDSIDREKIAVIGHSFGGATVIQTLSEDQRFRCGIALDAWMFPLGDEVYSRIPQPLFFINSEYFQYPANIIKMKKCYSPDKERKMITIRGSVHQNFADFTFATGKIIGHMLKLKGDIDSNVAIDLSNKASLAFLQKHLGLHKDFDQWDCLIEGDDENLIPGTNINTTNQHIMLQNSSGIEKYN
PAFAH2 FP inh – inhibitors of human PAFAH2 | Q99487 | recombinant PAFAH2, FP-rhodamine activity probe, fluorescence polarization | inhibition, % at 3.39 µM | hit rate 0.99% among 340,000 | AID 492956;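 active = inhibition above the mean over all tested compounds plus 3 SD, cut at about 30% in these data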;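 also: inhibitors block probe labeling of enzyme so polarization drops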
Apaf1 inhib – inhibitors of human Apaf-1 apoptosome; reconstituted apoptosome caspase-3 activity, DEVD-Rh110 fluorescence; hit rate 0.71% among 330,000; O14727; inhibition, % at 20 µM; active = inhibition of at least 40% at 20 µM
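Material: reconstituted apoptosome with Apaf-1, cytochrome c, caspase-9, procaspase-3, dATP / Buffer or medium: pH 7.5 Hepes buffer with CHAPS, BSA, DTT / Also added: cytochrome c with DEVD-Rh110 / Schedule: compound with Apaf-1, dATP, procaspase-3 30 min, then 50 min reaction, room temperature / Technique: rhodamine 110 fluorescence at Ex 480/Em 540 nm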
PAFAH1B2 FP inh – blocks human PAF acetylhydrolase 1b catalytic subunit 2. P68402. recombinant PAFAH1B2, FP-rhodamine activity probe, fluorescence polarization. inhibition, % at 3.39 µM. hit rate 1.2% among 340,000;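 active = inhibition above the mean of all tested compounds plus 3 SD, cut at about 24% in these data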
PAFAH2 FP conf – confirmation of human PAFAH2 inhibitors | shares compounds with PAFAH2 FP inh | inhibition, % at 3.39 µM | AID 493030 | recombinant PAFAH2, FP-rhodamine activity probe, fluorescence polarization | hit rate 65% among 2,300;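 active = mean inhibition over three repeats above a set limit taken from the earlier primary screen, cut at about 30% in these data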;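 also: inhibitor blocks binding of rhodamine activity probe so polarization falls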
Large screens that a line does not name were inactive (follow-up assays come after a bar, where shown). A selection: hits, their analogues and other compounds. The true share with any hit is near 3.1%.

Cc1c(C(=O)OCC(=O)NC2CC2)oc2ccc(Br)cc12	none (no result: pPAFAH FP inh)
COc1ccc(NC(=O)COC(=O)c2ccc(N3CCCC3=O)cc2)cc1	PAFAH2 FP inh 84 | PAFAH2 FP conf 67
CCCNC(=O)C(Cc1ccc(I)cc1)NC(=O)C1CC1 (stereo not drawn)	none
COc1cc(/C=C/C(=O)OCC(=O)N2CCCc3ccccc32)ccc1O	PAFAH2 FP inh 51.4 | PAFAH2 FP conf 41.2
CC(C)c1ccc(NC(=O)COC(=O)C2CC3C=CC2C3)cc1 (stereo not drawn)	PAFAH2 FP inh 44.3 | PAFAH2 FP conf inactive
CC1CC1C(=O)OCC(=O)NCc1ccccc1Cl (stereo not drawn)	PAFAH2 FP inh 68 | PAFAH2 FP conf 56
COc1ccc(/C=C/C(=O)OCC(=O)NCCC2=CCCCC2)cc1S(=O)(=O)N1CCOCC1	PAFAH2 FP inh 65 | PAFAH2 FP conf 44
N/C(Cc1ccc(Cl)cc1)=N\OC(=O)c1ccccc1	PAFAH2 FP inh 83 | PAFAH2 FP conf 76
CC(=O)Nc1ccc(C(=O)OCC(=O)NCc2ccccc2)cc1	PAFAH2 FP inh 55 | PAFAH2 FP conf 46
O=C(NNC(=O)c1ccccc1F)c1ccc(S(=O)(=O)N2CCCC2)cc1	none
CC(=O)NC(c1ccccc1)c1cc([N+](=O)[O-])c2cccnc2c1O (stereo not drawn)	none
Cc1cccc(-c2nc3ccccc3c3nncn23)c1	PAFAH2 FP inh 158.5 | PAFAH2 FP conf inactive
CC(Oc1cccc(Br)c1)C(=O)NNC(=O)CCNC(=O)c1ccccc1Cl (stereo not drawn)	none
C=CCOC(=O)C(=O)/C=C/c1csc2ccccc12	none
Cc1ccc(C(=O)ON=C2CCN(S(=O)(=O)c3ccccc3)CC2)cc1	PAFAH2 FP inh 90 (no result: Apaf1 inhib) | PAFAH2 FP conf 89
O=C(OCC(=O)C12CC3CC(CC(C3)C1)C2)c1cccnc1	none
Cn1c(CCC(=O)Nc2cc(S(C)(=O)=O)ccc2Cl)nc2cc(S(=O)(=O)N3CCOCC3)ccc21	none
O=C(COC(=O)/C=C/c1ccccc1)NC1CC1	PAFAH2 FP inh 54 | PAFAH2 FP conf 33
O=C(COC(=O)C1CC2C=CC1C2)Nc1ccc([N+](=O)[O-])cc1 (stereo not drawn)	PAFAH2 FP inh 56.7 | PAFAH2 FP conf 53.9
CC(=O)NN1C(=O)/C(=C/c2ccc(Br)o2)SC1=S	none
CC1CCC(C(C)C)C(OC(=O)COC(=O)c2ccc(N)cc2)C1 (stereo not drawn)	PAFAH2 FP inh 53 | PAFAH2 FP conf 34
COc1ccccc1OCC(=O)NNC(=O)Nc1ccccc1	none
COc1cccc(OCC(=O)NNC(=O)Cc2cccs2)c1	none
COc1ccccc1CNC(=O)COC(=O)/C=C/c1cccs1	PAFAH2 FP inh 50.5 | PAFAH2 FP conf 36.9
Oc1ccccc1/C=N/NC(=S)NC1CC2C=CC1C2 (stereo not drawn)	PAFAH2 FP inh 57 | PAFAH2 FP conf inactive
O=C(COC(=O)/C=C/c1cccc(C(F)(F)F)c1)NC1CCCCCC1	PAFAH2 FP inh 31 | PAFAH2 FP conf 43
O=C(COC(=O)/C=C/c1ccccc1)NC1CCCCCC1	PAFAH2 FP inh 89 (no result: pPAFAH FP inh) | PAFAH2 FP conf 82
CN(C)c1ccc(C(=O)OCC(=O)Nc2ccc(N3CCOCC3)cc2)cc1	PAFAH2 FP inh 49 | PAFAH2 FP conf 35
Cc1cc(C(=O)COC(=O)c2ccc(O)cc2)c(C)n1CC(F)(F)F	PAFAH2 FP inh 31 | PAFAH2 FP conf inactive
CCOC(=O)CSCC(=O)Nc1cc(C)ccc1C	none
CN(C)c1ccc(C(=O)OCc2ccc(Br)cc2)cc1	PAFAH2 FP inh 34 | PAFAH2 FP conf 35
COc1ccc2cc(C(=O)NCCCN3CCCC3=O)[nH]c2c1	none
COC(=O)C(C(=O)OC)C1C=CCN(C(C)=O)C1 (stereo not drawn)	none (no result: pPAFAH FP inh, Apaf1 inhib)
CCn1cc(/C=C(\NC(=O)c2ccc(OC)cc2)C(=O)N2CCOCC2)c2ccccc21	none
O=C(O)C(Cc1ccccc1)N=C(NS(=O)(=O)c1ccccc1)c1ccccc1 (stereo not drawn)	none
O=C(CCN1C(=O)/C(=C/c2ccc(F)cc2)SC1=S)Nc1cc([N+](=O)[O-])ccc1O	PAFAH2 FP inh 65 | PAFAH2 FP conf 69
CSc1nc(N)nc2c1ncn2CC(=O)N[C@H](CO)Cc1c[nH]c2ccccc12	PAFAH2 FP inh 38 | PAFAH2 FP conf inactive
O=C(NC1CCCC1)c1sc(=S)n2c1[nH]c(=O)c1ccccc12	PAFAH2 FP inh 39 | PAFAH2 FP conf 32
COC(=O)c1[nH]c2c(c1C)C(=O)CC(c1cccc(OC)c1)C2 (stereo not drawn)	none
O=C(COC(=O)C1C2CC3OC(=O)C1C3C2)Nc1ccccc1 (stereo not drawn)	PAFAH2 FP inh 74.8 | PAFAH2 FP conf 66.1
CN(C)c1ccc(/C=C/C(=O)c2ccccc2)cc1[N+](=O)[O-]	none
Cc1ccc(N(Cc2ccccc2)C(=O)c2cccc(S(=O)(=O)N3CC(C)OC(C)C3)c2)cc1 (stereo not drawn)	none
Cc1ccc(S(=O)(=O)N2[C@@H](c3ccc(Cl)c(Cl)c3)C(C(=O)O)=C[C@H]2CC2CCCC2)cc1	none
COC(=O)C1=CN(Cc2ccccc2)C=C(C(=O)OC)C1c1cc(F)ccc1F	none
Cc1cc(C)c(NC(=O)COC(=O)/C=C/c2cccs2)c(C)c1	PAFAH2 FP inh 35 | PAFAH2 FP conf 31
CN(C)S(=O)(=O)c1ccc(C(=O)N2CCN(S(=O)(=O)c3ccc4c(c3)OCCO4)CC2)cc1	PAFAH2 FP inh 45.5 (no result: pPAFAH FP inh, Apaf1 inhib) | PAFAH2 FP conf 41.1
Nc1nc(NCc2cccs2)nn1-c1ccccc1	none
Cc1ccc2c(CC(=O)Nc3ccc(F)c(S(=O)(=O)N4CCOCC4)c3)coc2c1	none
O=C(NCc1n[nH]c(=S)n1-c1ccc(Br)cc1)c1ccc(S(=O)(=O)N2CCCC2)cc1	none
CCOC(=O)N1CCN(C(=O)C(CC(C)C)NS(=O)(=O)c2ccc(C)cc2)CC1 (stereo not drawn)	none
CCc1nnc(NC(=O)c2cc(-c3ccccn3)nc3ccc(Br)cc23)s1	none
O=C(COC(=O)/C=C/c1ccccc1)NC(=O)NC1CCCCC1	PAFAH2 FP inh 35 | PAFAH2 FP conf inactive
O=C(COC(=O)C1=Cc2ccccc2OC1)NCc1ccccc1	PAFAH2 FP inh 31 | PAFAH2 FP conf inactive
O=C(CCn1c(=O)oc2ccccc21)Nc1cccc(Cl)c1	PAFAH2 FP inh 43 | PAFAH2 FP conf inactive
Oc1oc(-c2ccccc2)nc1C=NCc1ccncc1	PAFAH2 FP inh 51.7 | PAFAH2 FP conf 36.7
